Assay [1] is described as follows: Antiplatelet activity against pig platelet assessed as inhibition of arachidonic acid-induced platelet aggregation by spectrophotometry. The format is functional, cell-based. The conditions noted are these: Sus scrofa. In a few lines:
(§1)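 Pig blood (six pigs) spun 1000 rpm 10 min for PRP, then 1500 rpm 10 min for PPP; PRP adjusted to 2×10^8 platelets/mL with autologous PPP. Compound (final 100 µM to 1 nM, diluted in NS from DMSO/NS stock) or NS added, then inducer at final PAF 0.1 µM, ADP 10 µM, AA 350 µM or thrombin 0.1 U/mL.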

The nature of assay [2]: Antiplatelet activity against pig platelet assessed as inhibition of thrombin-induced platelet aggregation by spectrophotometry. The format is functional, cell-based. The conditions noted are these: Sus scrofa. In a few lines: as §1
Assay [3] in a line: Antiplatelet activity against pig platelet assessed as inhibition of ADP-induced platelet aggregation by spectrophotometry. The format is functional, cell-based. The conditions noted are these: Sus scrofa. In a few lines:
as §1

Assay [4] is described as follows: Antiplatelet activity against pig platelet assessed as inhibition of PAF-induced platelet aggregation by spectrophotometry. The conditions noted are these: Sus scrofa. The format is functional, cell-based. The procedure, abridged: as §1
The next assay has as its system Aorta. Kind of assay: Inhibition of noradrenaline-induced contraction in Wistar rat thoracic aortic ring assessed as vasorelaxant activity at 300 uM treated after noradrenaline challenge. The format is functional. On the set-up: scale not given: the % may be the effect or the level left. The procedure, abridged:
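Male Wistar rats, 250–300 g, were decapitated and aortic strips were mounted in 37 °C Krebs solution (pH 7.4) gassed with 95% O2/5% CO2, connected to a tension transducer. Strips were contracted with 59 µM noradrenaline, washed, stabilised 30 min, then re-contracted with 59 µM noradrenaline. At peak contraction, compound in ethanol or ethanol alone was added and relaxation was recorded.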

For another assay, the system named is Rattus norvegicus. Description: Antithrombotic activity in Wistar rat assessed as thrombus weight at 10 nmol/kg, iv (reference value: 24.09 +/- 2.33 mg). The format is functional.

Structures are written as SMILES.

Usually IC50 stands for the concentration that gives 50% inhibition. On to `CC1(C)N2Cc3ccccc3C[C@H]2C(=O)N1[C@@H](CCC(=O)O)C(=O)O`, for which the IC50 in assay [1] came out at 388 nM; in assay [2], 808 nM; in assay [3] it was 248 nM; in assay [4] it was 695 nM. Besides, the Activity in the assay on Aorta is reported as 4.33%; in the assay on Rattus norvegicus, 18.57 mg.

As to `CSCC[C@@H](C(=O)O)N1C(=O)[C@@H]2Cc3ccccc3CN2C1(C)C`, the IC50 in assay [1] worked out at 408 nM; in assay [2], 852 nM; in assay [3], 264 nM; in assay [4], 499 nM. In addition, the Activity with Aorta worked out at 5.58%; with Rattus norvegicus, 19.56 mg.

As to `CC(O)[C@@H](C(=O)O)N1C(=O)[C@@H]2Cc3ccccc3CN2C1(C)C` (some centres not stated), the IC50 in assay [1] amounted to 335 nM; in assay [2], 698 nM; in assay [3], 207 nM; in assay [4], 600 nM. The values for the Activity with Aorta and in the assay with Rattus norvegicus were 9.98% and 16.04 mg, respectively.

In the case of `CC1(C)N2Cc3ccccc3C[C@H]2C(=O)N1[C@@H](Cc1ccc(O)cc1)C(=O)O`, the IC50 in assay [1] amounted to 420 nM; in assay [2], 875 nM; in assay [3] it was 273 nM; in assay [4], 752 nM. Besides, the Activity with Aorta is given as 1.59%; in the assay on Rattus norvegicus it was 20.1 mg.

As for `CC1(C)N2Cc3ccccc3C[C@H]2C(=O)N1[C@@H](CCCNC(=N)N)C(=O)O`, the IC50 in assay [1] stood at 271 nM; in assay [2], 567 nM; in assay [3] it was 159 nM; in assay [4], 486 nM. Also, the Activity in the assay on Aorta is 32.58%; in the assay with Rattus norvegicus, 13.01 mg.

For the molecule `CCC(C)[C@@H](C(=O)O)N1C(=O)[C@@H]2Cc3ccccc3CN2C1(C)C` (some centres not stated), the IC50 was 271 nM in assay [1], 565 nM in assay [2], 158 nM in assay [3] and 486 nM in assay [4]. In addition, the values for the Activity in the assay with Aorta and with Rattus norvegicus were 34.29% and 12.99 mg, respectively.

As to `CC1(C)N2Cc3ccccc3C[C@H]2C(=O)N1[C@@H](CCC(N)=O)C(=O)O`, the IC50 in assay [1] came out at 302 nM; in assay [2] it was 629 nM; in assay [3], 182 nM; in assay [4], 541 nM. Further, the Activity in the assay with Aorta was 12.24%; with Rattus norvegicus, 14.39 mg.

For `CC1(C)N2Cc3ccccc3C[C@H]2C(=O)N1[C@@H](CCCCN)C(=O)O`, the IC50 in assay [1] was 313 nM; in assay [2], 652 nM; in assay [3], 191 nM; in assay [4], 561 nM. In addition, the Activity was 12.01% with Aorta and 14.98 mg in the assay on Rattus norvegicus.

On to `CC1(C)N2Cc3ccccc3C[C@H]2C(=O)N1[C@@H](CC(N)=O)C(=O)O`, for which the IC50 in assay [1] amounted to 433 nM; in assay [2] it was 903 nM; in assay [3] it was 283 nM; in assay [4], 777 nM. The Activity is 3.89% in the assay on Aorta and 20.75 mg in the assay with Rattus norvegicus.

On to `CC(C)[C@@H](C(=O)O)N1C(=O)[C@@H]2Cc3ccccc3CN2C1(C)C`, for which the 50% inhibitory concentration (IC50) in assay [1] came to 292 nM; in assay [2] it was 610 nM; in assay [3], 175 nM; in assay [4] it was 525 nM. The Activity with Aorta is 16%; in the assay on Rattus norvegicus it was 14.01 mg.

Turning to `CC1(C)N2Cc3ccccc3C[C@H]2C(=O)N1[C@@H](CC(=O)O)C(=O)O`, the IC50 in assay [1] came to 447 nM; in assay [2], 932 nM; in assay [3], 294 nM; in assay [4], 801 nM. In addition, the Activity in the assay with Aorta was determined as 2.89%; with Rattus norvegicus it was 21.41 mg.

With `CC1(C)N2Cc3ccccc3C[C@H]2C(=O)N1[C@@H](CS)C(=O)O`, the IC50 in assay [1] amounted to 299 nM; in assay [2], 622 nM; in assay [3], 180 nM; in assay [4] it was 535 nM. Besides, the figures for the Activity in the assay with Aorta and in the assay on Rattus norvegicus were 16.57% and 14.36 mg, respectively.

These data come from ChEMBL document CHEMBL1641479, “2-Substituted (S)-2-(3,3-dimethyl-1-oxo-10,10a-dihydroimidazo[1,5-b]isoquinolin-2(1H,3H,5H)-yl)acetic acids: Conformational prediction, synthesis, anti-thrombotic and vasodilative evaluation” (Bioorg Med Chem, 2011).
